Test results reported in ChEMBL document CHEMBL2375244 (J Med Chem, 2013).
Blank lines part the entries; values can stand above or below the compound they belong to.

Experiments:
[1] = Cytotoxicity against mouse GC-1 cells after 72 hrs by MTT assay; type: functional, cell-based; settings: GC-1, 72 h
Procedure, shortened: (§1)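 Cells kept in RPMI or DMEM with 10% FBS at 37 °C, 5% CO₂ and allowed to attach overnight; 72 h with increasing inhibitor concentrations; then 1 mg/mL MTT for 3 h, DMSO solubilisation, OD read at 540 nm. Testis lines had culture conditions adapted to them. Dose-response in triplicate, 9 concentrations between 0.02 and 100 μM, averaged.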

[2] = Cytotoxicity against mouse TM4 cells after 72 hrs by MTT assay; type: functional, cell-based; settings: TM4, 72 h; procedure, shortened: as §1
[3] = Cytotoxicity against mouse GC-2 cells after 72 hrs by MTT assay; type: functional, cell-based; settings: GC-2, 72 h; procedure, shortened: as §1
CDK2/Cyclin A2 [4] = target: T1, CDK2/Cyclin A2 (Homo sapiens, UniProt P24941); experiment: Inhibition of human CDK2/Cyclin A2 using PKTPKKAKKL as substrate by PK/LDH spectrophotometric analysis; type: protein-complex assay
CDK2/Cyclin A2 [5] = target: T1, CDK2/Cyclin A2; experiment: Inhibition of human CDK2/Cyclin A2 using PKTPKKAKKL as substrate by fluorescence assay; type: protein-complex assay
MDA-MB-468 = experiment: Cytotoxicity against human MDA-MB-468 cells after 72 hrs by MTT assay; type: functional, cell-based; settings: MDA-MB-468, 72 h; procedure, shortened: as §1
A673 [6] = experiment: Induction of apoptosis in human A673 cells assessed as caspase-3 activation after 24 hrs by luminescence assay; type: functional, cell-based; settings: A673, 24 h
Procedure, shortened: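 Caspase-3/7 activation measured with a Caspase-Glo 3/7 luminescent assay. Cells were plated as for the high-throughput viability assay and exposed for 24 h to serial dilutions. EC50 was obtained from the dose-response.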

BT-549 = experiment: Cytotoxicity against human BT549 cells after 72 hrs by resazurin/resorufin-based fluorescence assay; type: functional, cell-based; settings: BT-549, 72 h
Procedure, shortened: (§2)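 CellTiter-Blue viability: 1200 cells per well seeded, incubated overnight at 37 °C, 5% CO₂; drugs serially diluted 2:3 in medium, four replicate wells per concentration plus four diluent-only control wells; 72 h exposure; resazurin reduction to resorufin read by fluorescence (579 nm ex/584 nm em). IC50 is the average of three data sets, each using nine concentrations between 0.004 μM and 12.5 μM.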

[7] = Cytotoxicity against human RPMI18226 cells after 72 hrs by resazurin/resorufin-based fluorescence assay; type: functional, cell-based; settings: RPMI18226, 72 h
SW872 = experiment: Cytotoxicity against human SW872 cells after 72 hrs by resazurin/resorufin-based fluorescence assay; type: functional, cell-based; settings: SW872, 72 h
HOS-TE85 = experiment: Cytotoxicity against human MNNG-HOS cells after 72 hrs by resazurin/resorufin-based fluorescence assay; type: functional, cell-based; settings: HOS-TE85, 72 h
U-266 = experiment: Cytotoxicity against human U266 cells after 72 hrs by resazurin/resorufin-based fluorescence assay; type: functional, cell-based; settings: U-266, 72 h
[8] = Cytotoxicity against human NCI-H929 cells after 72 hrs by resazurin/resorufin-based fluorescence assay; type: functional, cell-based; settings: NCI-H929, 72 h
SK-UT-1 = experiment: Cytotoxicity against human SK-UT-1 cells after 72 hrs by resazurin/resorufin-based fluorescence assay; type: functional, cell-based; settings: SK-UT-1, 72 h
SK-ES1 = experiment: Cytotoxicity against human SK-ES-1 cells after 72 hrs by resazurin/resorufin-based fluorescence assay; type: functional, cell-based; settings: SK-ES1, 72 h
SK-BR-3 = experiment: Cytotoxicity against human SK-BR-3 cells after 72 hrs by resazurin/resorufin-based fluorescence assay; type: functional, cell-based; settings: SK-BR-3, 72 h; procedure, shortened: as §2
MCF7 = experiment: Cytotoxicity against human MCF7 cells after 72 hrs by resazurin/resorufin-based fluorescence assay; type: functional, cell-based; settings: MCF7, 72 h
[9] = Cytotoxicity against human MDA-MB-436 cells after 72 hrs by resazurin/resorufin-based fluorescence assay; type: functional, cell-based; settings: MDA-MB-436, 72 h
MDA-MB-231 = experiment: Cytotoxicity against human MDA-MB-231 cells after 72 hrs by resazurin/resorufin-based fluorescence assay; type: functional, cell-based; settings: MDA-MB-231, 72 h
T47D = experiment: Cytotoxicity against human T47D cells after 72 hrs by resazurin/resorufin-based fluorescence assay; type: functional, cell-based
A673 [10] = experiment: Cytotoxicity against human A673 cells after 72 hrs by resazurin/resorufin-based fluorescence assay; type: functional, cell-based; settings: A673, 72 h

SMILES: Nc1nc(NC2CCCCC2)sc1C(=O)c1ccccc1
- IC50 [1]: 9.2 µM
- IC50 [2]: 9.3 µM
- IC50 [3]: 8.2 µM
- IC50 (CDK2/Cyclin A2 [4]): 1.3 µM

SMILES: C=CCNc1nc(N)c(C(=O)c2ccc(Cl)s2)s1
- IC50 (CDK2/Cyclin A2 [4]): 12 µM

SMILES: C=CCNc1nc(N)c(C(=O)c2ccc([N+](=O)[O-])cc2)s1
- IC50 (CDK2/Cyclin A2 [4]): 41 µM

SMILES: C=CCNc1nc(N)c(C(=O)C(C)(C)C)s1
- IC50 (CDK2/Cyclin A2 [4]): > 100 µM

SMILES: Nc1nc(NC2CCCCC2)sc1C(=O)c1cccnc1
- IC50 (CDK2/Cyclin A2 [5]): 0.38 µM
- IC50 (MDA-MB-468): 3.1 µM

SMILES: CCOC(=O)c1sc(Nc2ccccc2)nc1N
- IC50 (CDK2/Cyclin A2 [4]): > 100 µM

SMILES: C=CCNc1nc(N)c(C(C)=O)s1
- IC50 (CDK2/Cyclin A2 [4]): > 100 µM

SMILES: COc1cccc2c1C(=O)c1c(O)c3c(c(O)c1C2=O)C[C@@](O)(C(=O)CO)C[C@@H]3O[C@H]1C[C@H](N)[C@H](O)[C@H](C)O1 [DOXORUBICIN]
- EC50 (A673 [6]): 0.39 µM
- IC50 (BT-549): 0.11 µM
- IC50 [7]: 0.27 µM
- IC50 (SW872): 0.14 µM
- IC50 (HOS-TE85): 0.59 µM
- IC50 (U-266): 0.67 µM
- IC50 [8]: 0.065 µM
- IC50 (SK-UT-1): 0.076 µM
- IC50 (SK-ES1): 0.042 µM
- IC50 (SK-BR-3): 0.09 µM

SMILES: C=CCNc1nc(N)c(C(=O)c2cccnc2)s1
- IC50 (CDK2/Cyclin A2 [4]): 3.1 µM

SMILES: C=CCNc1nc(N)c(C(=O)c2ccc(OC)cc2)s1
- IC50 (CDK2/Cyclin A2 [4]): 35 µM

SMILES: Nc1nc(Nc2ccccc2)sc1C(=O)c1cc(C(F)(F)F)cc(C(F)(F)F)c1
- IC50 (CDK2/Cyclin A2 [4]): > 100 µM

SMILES: CC(C)(C)Nc1nc(N)c(C(=O)c2ccccc2)s1
- IC50 (CDK2/Cyclin A2 [4]): > 100 µM

SMILES: C=C(C)CNc1nc(N)c(C(=O)c2ccccc2)s1
- IC50 (CDK2/Cyclin A2 [4]): 15 µM

SMILES: C=CCNc1nc(N)c(C(=O)c2cccc([N+](=O)[O-])c2)s1
- IC50 (CDK2/Cyclin A2 [4]): 2.9 µM

SMILES: C=CCNc1nc(N)c(C(=O)c2ccccn2)s1
- IC50 (CDK2/Cyclin A2 [4]): 33 µM

SMILES: C=CCNc1nc(N)c(C(=O)c2ccncc2)s1
- IC50 (CDK2/Cyclin A2 [4]): 49 µM

Continued, in another order:

- IC50 (CDK2/Cyclin A2 [4]): 32 µM
SMILES: COC(=O)c1ccccc1C(=O)c1sc(Nc2ccc(S(N)(=O)=O)cc2)nc1N

- IC50 (CDK2/Cyclin A2 [5]): 0.93 µM
SMILES: Nc1nc(Nc2ccccc2)sc1C(=O)c1ccccc1
- IC50 [1]: 11 µM
- IC50 [2]: 12 µM
- IC50 [3]: 11 µM

- IC50 (CDK2/Cyclin A2 [4]): 25 µM
SMILES: Nc1nc(Nc2ccc(S(N)(=O)=O)cc2)sc1C(=O)c1cc(C(F)(F)F)cc(C(F)(F)F)c1

- IC50 (CDK2/Cyclin A2 [4]): 2.8 µM
SMILES: N#Cc1ccc(Nc2nc(N)c(C(=O)c3cccnc3)s2)cc1

- IC50 (CDK2/Cyclin A2 [4]): 15 µM
SMILES: Nc1nc(Nc2ccc(S(N)(=O)=O)cc2)sc1C(=O)c1cccc(Cl)c1

- IC50 (CDK2/Cyclin A2 [4]): 4 µM
SMILES: Nc1nc(Nc2ccc(C(=O)O)cc2)sc1C(=O)c1cccnc1

- IC50 (CDK2/Cyclin A2 [5]): 0.2 µM
SMILES: NC(=O)c1ccc(Nc2nc(N)c(C(=O)c3cccnc3)s2)cc1

- IC50 (CDK2/Cyclin A2 [5]): 0.07 µM
SMILES: Nc1nc(Nc2ccc(S(N)(=O)=O)cc2)sc1C(=O)c1ccc(S(N)(=O)=O)cc1
- IC50 (BT-549): > 10 µM
- IC50 [7]: > 10 µM
- IC50 (SW872): > 10 µM
- IC50 (MCF7): > 10 µM
- IC50 (HOS-TE85): > 10 µM
- IC50 [9]: > 10 µM
- IC50 (U-266): 7.2 µM
- IC50 [8]: > 10 µM
- IC50 (MDA-MB-231): > 10 µM
- IC50 (SK-UT-1): > 10 µM
- IC50 (T47D): 8.7 µM
- IC50 (SK-ES1): > 10 µM
- IC50 (A673 [10]): > 10 µM
- IC50 (SK-BR-3): > 10 µM

- IC50 (CDK2/Cyclin A2 [5]): 0.07 µM
SMILES: Nc1nc(Nc2ccc(S(N)(=O)=O)cc2)sc1C(=O)c1cccc([N+](=O)[O-])c1
- IC50 [1]: 22 µM
- IC50 [2]: 4 µM
- IC50 [3]: 20 µM

- IC50 (CDK2/Cyclin A2 [4]): 4.8 µM
SMILES: Cc1ccccc1C(=O)c1sc(Nc2ccc(S(N)(=O)=O)cc2)nc1N

- IC50 (CDK2/Cyclin A2 [4]): > 100 µM
SMILES: Nc1nc(Nc2ccccc2)sc1C(=O)c1ccc2ccccc2c1

- IC50 (CDK2/Cyclin A2 [4]): 1.4 µM
SMILES: Nc1nc(Nc2ccccc2)sc1C(=O)c1ccc(F)cc1
- IC50 [1]: 16 µM
- IC50 [2]: 14 µM
- IC50 [3]: 17 µM

- IC50 (CDK2/Cyclin A2 [4]): 1.5 µM
SMILES: Nc1nc(Nc2ccc(S(N)(=O)=O)cc2)sc1C(=O)c1cccc(O)c1

- IC50 (CDK2/Cyclin A2 [4]): 3.1 µM
SMILES: COc1cccc(C(=O)c2sc(Nc3ccccc3)nc2N)c1

- IC50 (CDK2/Cyclin A2 [4]): 7.4 µM
SMILES: Nc1nc(Nc2ccc(S(N)(=O)=O)cc2)sc1C(=O)c1ccc([N+](=O)[O-])cc1

- IC50 (CDK2/Cyclin A2 [4]): 5 µM
SMILES: C=CCNc1nc(N)c(C(=O)c2ccc3ccccc3c2)s1

- IC50 (CDK2/Cyclin A2 [4]): > 100 µM
SMILES: Nc1nc(Nc2ccccc2)sc1C(=O)c1cccc(C(F)(F)F)c1
